According to ChEMBL document CHEMBL2157868, “Design, synthesis, and preliminary biological evaluation of 6-O-glucose-azomycin adducts for diagnosis and therapy of hypoxic tumors” (J Med Chem, 2012):
pIC50: −log10 of the molar value. Active and inactive are the calls of the source. The rule behind the calls is not given here.

Legend:
[1] = Ratio of IAZA IC50 to compound IC50 for human MOO6X cells; format: functional
[2] = Cytotoxicity against human MOO6X cells after 3 days by MTT assay; format: functional, cell-based; details: 72 h
In short: (§1)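 MTT assay. Exponentially growing cells were seeded at 8 × 10² cells/well and held 24 h at 37 °C in 5% CO₂. Compound from a 2 mM stock in 95% ethanol was added, with a maximum final concentration of 1 mM. Exposure lasted 3 days at 37 °C. MTT was added for 4 h, formazan dissolved in DMSO, and absorbance read at 540 nm. IC50s were estimated from survival plots.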

HeLa [3] = assay: Cytotoxicity against human HeLa cells assessed as survival fraction under hypoxic condition to hypoxic condition plus sensitizer at 0.5 mM after 30 mins by clonogenic assay relative to control
EMT6 [4] = assay: Cytotoxicity against mouse EMT6 cells assessed as survival fraction ratio under hypoxic condition at 0.5 mM incubated for 30 mins followed by compound wash out measured after 10 to 14 days by clonogenic assay relative to control; format: functional
In short: (§2)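 Clonogenic radiosensitization. Cells (300000 per dish, DMEM/F12) were grown 24 h at 37 °C, 5% CO₂, then exposed to compound for 30 min. Hypoxic dishes were degassed by six vacuum/N₂ cycles, and all dishes were shaken 30 min at room temperature. Dishes were ⁶⁰Co γ-irradiated (0–20 Gy) under N₂ or air, then trypsinized and replated. Colonies were grown 10−14 days, stained, and counted, in triplicate. Surviving fractions at 18 Gy were taken from survival plots.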

[5] = Cytotoxicity against mouse KBALB-STK cells after 3 days by MTT assay; format: functional, cell-based; details: 72 h; in short: as §1
[6] = Cytotoxicity against human MOO6X cells assessed as survival fraction ratio under hypoxic condition at 0.5 mM incubated for 30 mins followed by compound wash out measured after 10 to 14 days by clonogenic assay relative to control; format: functional; in short: as §2
[7] = Cytotoxicity against mouse KBALB cells after 3 days by MTT assay; format: functional, cell-based; details: 72 h; in short: as §1
EMT6 [8] = assay: Cytotoxicity against mouse EMT6 cells after 3 days by MTT assay; format: functional, cell-based; details: EMT6, 72 h; in short: as §1
HeLa [9] = assay: Cytotoxicity against human HeLa cells after 3 days by MTT assay; format: functional, cell-based; details: 72 h; in short: as §1
[10] = molecular target: T1, Solute carrier family 2, facilitated glucose transporter member 2 (Homo sapiens) (UniProt P11168); assay: Binding affinity to recombinant GLUT2 expressed in Xenopus oocytes assessed as inhibition of [14C]glucose uptake after 20 mins by liquid scintillation counting; format: cell-based; details: Oocyte
T1 sequence (whole entry): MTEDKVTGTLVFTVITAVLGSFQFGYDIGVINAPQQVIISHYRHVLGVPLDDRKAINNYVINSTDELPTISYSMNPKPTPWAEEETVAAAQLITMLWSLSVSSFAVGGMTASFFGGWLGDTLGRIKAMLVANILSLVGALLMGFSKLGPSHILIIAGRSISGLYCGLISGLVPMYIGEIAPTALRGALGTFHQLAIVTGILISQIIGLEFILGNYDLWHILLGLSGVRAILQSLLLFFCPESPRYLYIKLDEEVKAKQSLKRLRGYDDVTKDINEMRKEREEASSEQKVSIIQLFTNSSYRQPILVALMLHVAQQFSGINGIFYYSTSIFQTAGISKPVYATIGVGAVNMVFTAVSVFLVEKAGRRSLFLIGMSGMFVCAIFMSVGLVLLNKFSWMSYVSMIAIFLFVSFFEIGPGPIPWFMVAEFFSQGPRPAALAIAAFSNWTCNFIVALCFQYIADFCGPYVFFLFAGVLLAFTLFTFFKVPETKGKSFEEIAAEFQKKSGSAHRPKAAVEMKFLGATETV
In short: (§3)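 Xenopus oocytes expressing the GLUT were incubated in groups of 10−12 in Na⁺ transport medium (Hepes, pH 7.5) with [¹⁴C]glucose (1 μCi/mL) and inhibitor for 20 min at 20 °C. Oocytes were washed six times in ice-cold medium, dissolved in 1% SDS, and counted by liquid scintillation. Uptake inhibition was plotted against inhibitor concentration; for GLUT-2, EC50 came from four-parameter logistic fitting.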

[11] = molecular target: T2, Solute carrier family 2, facilitated glucose transporter member 1 (Homo sapiens) (UniProt P11166); assay: Binding affinity to recombinant GLUT1 expressed in Xenopus oocytes assessed as inhibition of [14C]glucose uptake after 20 mins by liquid scintillation counting; format: cell-based; details: Oocyte; in short: as §3
T2 sequence (whole entry): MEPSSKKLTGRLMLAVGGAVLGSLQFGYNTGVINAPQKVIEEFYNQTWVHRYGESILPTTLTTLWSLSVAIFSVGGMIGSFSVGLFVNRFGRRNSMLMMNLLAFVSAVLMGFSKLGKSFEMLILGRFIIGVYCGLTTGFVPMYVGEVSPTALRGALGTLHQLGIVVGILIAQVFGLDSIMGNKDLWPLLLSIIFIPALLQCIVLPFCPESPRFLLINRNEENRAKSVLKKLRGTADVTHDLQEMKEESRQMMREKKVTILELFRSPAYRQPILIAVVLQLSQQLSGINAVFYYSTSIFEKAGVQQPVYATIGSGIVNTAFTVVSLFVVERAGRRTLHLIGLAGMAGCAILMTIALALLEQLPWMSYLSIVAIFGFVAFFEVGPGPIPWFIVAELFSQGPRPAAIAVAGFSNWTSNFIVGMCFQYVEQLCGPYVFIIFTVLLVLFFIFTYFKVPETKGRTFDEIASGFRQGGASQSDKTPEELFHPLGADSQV

EMT6 [12] = assay: Cytotoxicity against mouse EMT6 cells assessed as survival fraction ratio under hypoxic condition at 0.1 to 1 mM after 6 hrs relative to control; format: functional

Q: Which results are given for O=[N+]([O-])c1nccn1CC(O)COC[C@H]1OC(O)[C@H](O)[C@@H](O)[C@@H]1O (mixture of isomers)?
A: Ratio IC50 [1]: 10; pIC50 [2]: 4.30; Ratio (HeLa [3]): 1.2; Ratio (EMT6 [4]): 1; pIC50 [5]: 3.30; Ratio [6]: 1; pIC50 [7]: 3.30; pIC50 (EMT6 [8]): 3.22; pIC50 (HeLa [9]): 3.30

Q: With O=[N+]([O-])c1nccn1CC([18F])COC[C@H]1OC(O)[C@H](O)[C@@H](O)[C@@H]1O (mixture of isomers) as the compound, how does the pIC50 [2] read?
A: < 3.00

Q: What about the Ratio (HeLa [3]) of the same compound?
A: 1.3

Q: And the Ratio (EMT6 [4])?
A: 1.2

Q: What about the pIC50 [5] of the same compound?
A: < 3.00

Q: What about the Ratio [6] of the same compound?
A: 1.3

Q: What about the pIC50 [7] of the same compound?
A: < 3.00

Q: And the pIC50 (EMT6 [8])?
A: < 3.00

Q: And the pIC50 (HeLa [9])?
A: < 3.00

Q: Which Ratio (HeLa [3]) does the source give for O=[N+]([O-])c1nccn1/C=C/COC[C@H]1OC(O)[C@H](O)[C@@H](O)[C@@H]1O (mixture of isomers) here?
A: 1.7

Q: And the Ratio (EMT6 [4])?
A: 1.4

Q: And the ED50 [10]?
A: 500 µM

Q: And the inhibition [11]?
A: Active

Q: What about the Ratio [6] of the same compound?
A: 1.3

Q: What about the pIC50 (EMT6 [8]) of the same compound?
A: < 3.00

Q: Which results are given for O=[N+]([O-])c1nccn1[C@H]1O[C@H](C[123I])[C@@H](O)[C@@H]1O [IODOAZOMYCIN ARABINOSIDE]?
A: pIC50 [2]: < 3.00; pIC50 [5]: 3.30; pIC50 [7]: 3.30; pIC50 (EMT6 [8]): < 3.00; pIC50 (HeLa [9]): < 3.00; Ratio (EMT6 [12]): 1.5
